Experimental data published in ChEMBL document CHEMBL5380865, “Linearization of the Brevicidine and Laterocidine Lipopeptides Yields Analogues That Retain Full Antibacterial Activity” (J Med Chem, 2023).
≈ marks a conversion by molar mass, not a printed value. Where a SMILES comes first, the peptide text is derived from it. Bridges are numbered along the chain shown (N, C = ends). [ ]: non-standard residue; d: D form. The star is where a group is joined. ξ: configuration not given here. Octanoyl(7-Me) = CC(C)CCCCCC(=O)*; Hexanoyl(4ξ-Me) = CCC(C)CCC(=O)*; dOrn = NCCC[C@@H](N)C(=O)O; Orn = NCCC[C@H](N)C(=O)O; Dap = NC[C@H](N)C(=O)O; Alloc = C=CCOC(=O)*; OAll = C=CCO*

system: Escherichia coli; assay: Antibacterial activity Escherichia coli ATCC 25922 assessed as inhibition of visible bacterial growth incubated for 18 hrs by microbroth dilution assay; assay type: functional; conditions: not given
Procedure, shortened: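 CLSI broth microdilution. Strains streaked from glycerol stocks onto blood agar (16 h, 37 °C); single colonies grown in TSB at 37 °C, 220 rpm, to OD600 about 0.5. Diluted in MHB to 2 × 10^5 CFU/mL and mixed 1:1 with compounds serially diluted in MHB from DMSO stocks (colistin from water stocks), polypropylene plates. Sealed, 18 h at 37 °C, 600 rpm. MIC taken as lowest concentration preventing visible growth, three technical replicates.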

Q: Which MIC does the source give for `CC[C@H](C)[C@H](NC(=O)[C@@H](NC(=O)[C@H](Cc1c[nH]c2ccccc12)NC(=O)[C@@H](CCCN)NC(=O)[C@H](C)NC(=O)[C@H](CCCN)NC(=O)[C@@H](CCCN)NC(=O)[C@@H](Cc1c[nH]c2ccccc12)NC(=O)[C@@H](Cc1ccc(O)cc1)NC(=O)[C@@H](CO)NC(=O)CCCCCC(C)C)[C@@H](C)O)C(=O)N[C@@H](CC(N)=O)C(=O)NCC(=O)NCC(N)=O` ({Octanoyl(7-Me)}-[dS][dY][dW][dOrn][Orn]A[dOrn]WTINGG-NH2) here?
A: 4 µg/mL (≈ 2.45 µM)

Q: With `CC(C)CCCCCC(=O)N[C@H](CO)C(=O)N[C@H](Cc1ccc(O)cc1)C(=O)N[C@H](Cc1c[nH]c2ccccc12)C(=O)N[C@H](CCCN)C(=O)N[C@@H](CCCN)C(=O)NCC(=O)N[C@H](CCCN)C(=O)N[C@@H](Cc1c[nH]c2ccccc12)C(=O)N[C@H](C(N)=O)[C@@H](C)O` ({Octanoyl(7-Me)}-[dS][dY][dW][dOrn][Orn]G[dOrn]WT-NH2) as the compound, how does the MIC read?
A: > 32 µg/mL

system: not listed separately; assay: Hemolytic activity in sheep red blood cell assessed as hemolysis at 1 to 128 ug/ml incubated for 1 hrs relative to control; assay type: toxicity, cell-based, Ovis aries, Erythrocyte; conditions: sheep red blood cells (erythrocytes), at 1 to 128 µg/mL, dose 1-128 µg/ml, read-out: Activity
Procedure, shortened: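 Defibrinated sheep erythrocytes washed five times in PBS with 0.002% Tween20 and normalized so the Triton control reads 2.5–3.0 at 415 nm. Mixed 1:1 with compound serial dilutions (128–1 μg/mL) and incubated 1 h at 37 °C, 500 rpm. Supernatant A415 is background-corrected with buffer and expressed as percent of 0.1% Triton X-100 (final). Run in triplicate.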

Q: For `CCC(C)CCC(=O)N[C@H](CC(N)=O)C(=O)N[C@H](Cc1ccc(O)cc1)C(=O)N[C@H](Cc1c[nH]c2ccccc12)C(=O)N[C@H](CCCN)C(=O)N[C@@H](CCCN)C(=O)NCC(=O)N[C@H](CCCN)C(=O)N[C@@H](Cc1c[nH]c2ccccc12)C(N)=O` (stereo not given in full) ({Hexanoyl(4ξ-Me)}-[dN][dY][dW][dOrn][Orn]G[dOrn]W-NH2), which hemolysis at 1 h is on record?
A: < 0.1%

Q: With `CCC(C)CCC(=O)N[C@H](CC(N)=O)C(=O)N[C@H](Cc1ccc(O)cc1)C(=O)N[C@H](Cc1c[nH]c2ccccc12)C(=O)N[C@H](CCCN)C(=O)N[C@@H](CCCN)C(=O)NCC(=O)N[C@H](CCCN)C(=O)N[C@@H](Cc1c[nH]c2ccccc12)C(=O)N[C@H](C(N)=O)[C@@H](C)O` (stereo not given in full) ({Hexanoyl(4ξ-Me)}-[dN][dY][dW][dOrn][Orn]G[dOrn]WT-NH2) as the compound, how does the hemolysis at 1 h read?
A: < 0.1%

Q: For `CCC(C)CCC(=O)N[C@H](CC(N)=O)C(=O)N[C@H](Cc1ccc(O)cc1)C(=O)N[C@H](Cc1c[nH]c2ccccc12)C(=O)N[C@H](CCCN)C(=O)N[C@@H](CCCN)C(=O)NCC(=O)N[C@H](CCCN)C(=O)N[C@@H](Cc1c[nH]c2ccccc12)C(=O)N[C@H](C(=O)N[C@H](C(N)=O)[C@@H](C)CC)[C@@H](C)O` (stereo not given in full) ({Hexanoyl(4ξ-Me)}-[dN][dY][dW][dOrn][Orn]G[dOrn]WTI-NH2), which hemolysis at 1 h is on record?
A: < 0.1%

Q: For `CCC(C)CCC(=O)N[C@H](CC(N)=O)C(=O)N[C@H](Cc1ccc(O)cc1)C(=O)N[C@H](Cc1c[nH]c2ccccc12)C(=O)N[C@H](CCCN)C(=O)N[C@@H](CCCN)C(=O)NCC(=O)N[C@H](CCCN)C(=O)N[C@@H](Cc1c[nH]c2ccccc12)C(=O)N[C@H](C(=O)N[C@H](C(=O)NCC(=O)N[C@@H](CO)C(N)=O)[C@@H](C)CC)[C@@H](C)O` (stereo not given in full) ({Hexanoyl(4ξ-Me)}-[dN][dY][dW][dOrn][Orn]G[dOrn]WTIGS-NH2), which hemolysis at 1 h is on record?
A: < 0.1%

Q: For `CCC(C)CCC(=O)N[C@H](CC(N)=O)C(=O)N[C@H](Cc1ccc(O)cc1)C(=O)N[C@H](Cc1c[nH]c2ccccc12)C(=O)N[C@H](CCCN)C(=O)N[C@@H](CCCN)C(=O)NCC(=O)N[C@H](CCCN)C(=O)N[C@@H](Cc1c[nH]c2ccccc12)C(=O)N[C@H](C(=O)N[C@H](C(=O)NCC(=O)N[C@@H](CO)C(=O)O)[C@@H](C)CC)[C@@H](C)O` (stereo not given in full) ({Hexanoyl(4ξ-Me)}-[dN][dY][dW][dOrn][Orn]G[dOrn]WTIGS-OH), which hemolysis at 1 h is on record?
A: < 0.1%

Q: Which hemolysis at 1 h does the source give for `CCC(C)CCC(=O)N[C@H](CC(N)=O)C(=O)N[C@H](Cc1ccc(O)cc1)C(=O)N[C@H](Cc1c[nH]c2ccccc12)C(=O)N[C@H](CCCN)C(=O)N[C@@H](CCCN)C(=O)NCC(=O)N[C@H](CCCN)C(=O)N[C@@H](Cc1c[nH]c2ccccc12)C(=O)N[C@@H]1C(=O)N[C@@H]([C@@H](C)CC)C(=O)NCC(=O)N[C@@H](CO)C(=O)O[C@@H]1C` (stereo not given in full) ({Hexanoyl(4ξ-Me)}-[dN][dY][dW][dOrn][Orn]G[dOrn]WTIGS; ester 9-C) here?
A: < 0.1%

Q: With `C=CCOC(=O)NC[C@H](NC(=O)[C@H](Cc1c[nH]c2ccccc12)NC(=O)[C@@H](CCCN)NC(=O)CNC(=O)[C@H](CCCN)NC(=O)[C@@H](CCCN)NC(=O)[C@@H](Cc1c[nH]c2ccccc12)NC(=O)[C@@H](Cc1ccc(O)cc1)NC(=O)[C@@H](CC(N)=O)NC(=O)CCC(C)CC)C(=O)N[C@H](C(=O)NCC(N)=O)[C@@H](C)CC` (stereo not given in full) ({Hexanoyl(4ξ-Me)}-[dN][dY][dW][dOrn][Orn]G[dOrn]W[Dap](Alloc)IG-NH2) as the compound, how does the hemolysis at 1 h read?
A: < 0.1%

Q: With `CC(C)CCCCCC(=O)N[C@H](CO)C(=O)N[C@H](Cc1ccc(O)cc1)C(=O)N[C@H](Cc1c[nH]c2ccccc12)C(=O)N[C@H](CCCN)C(=O)N[C@@H](CCCN)C(=O)NCC(=O)N[C@H](CCCN)C(=O)N[C@@H](Cc1c[nH]c2ccccc12)C(N)=O` ({Octanoyl(7-Me)}-[dS][dY][dW][dOrn][Orn]G[dOrn]W-NH2) as the compound, how does the hemolysis at 1 h read?
A: < 0.1%

Q: For `C=CCOC(=O)CC[C@H](NC(=O)[C@H](Cc1c[nH]c2ccccc12)NC(=O)[C@@H](CCCN)NC(=O)CNC(=O)[C@H](CCCN)NC(=O)[C@@H](CCCN)NC(=O)[C@@H](Cc1c[nH]c2ccccc12)NC(=O)[C@@H](Cc1ccc(O)cc1)NC(=O)[C@@H](CO)NC(=O)CCCCCC(C)C)C(=O)N[C@H](C(=O)N[C@@H](CC(N)=O)C(=O)NCC(=O)NCC(N)=O)[C@@H](C)CC` ({Octanoyl(7-Me)}-[dS][dY][dW][dOrn][Orn]G[dOrn]WE(OAll)INGG-NH2), which hemolysis at 1 h is on record?
A: < 0.1%

Q: Which hemolysis at 1 h does the source give for `CC[C@H](C)[C@H](NC(=O)[C@H](Cc1ccccc1)NC(=O)[C@H](Cc1c[nH]c2ccccc12)NC(=O)[C@@H](CCCN)NC(=O)CNC(=O)[C@H](CCCN)NC(=O)[C@@H](CCCN)NC(=O)[C@@H](Cc1c[nH]c2ccccc12)NC(=O)[C@@H](Cc1ccc(O)cc1)NC(=O)[C@@H](CO)NC(=O)CCCCCC(C)C)C(=O)N[C@@H](CC(N)=O)C(=O)NCC(=O)NCC(N)=O` ({Octanoyl(7-Me)}-[dS][dY][dW][dOrn][Orn]G[dOrn]WFINGG-NH2) here?
A: 0.6%

Q: For `CC[C@H](C)[C@H](NC(=O)[C@H](CC(C)C)NC(=O)[C@H](Cc1c[nH]c2ccccc12)NC(=O)[C@@H](CCCN)NC(=O)CNC(=O)[C@H](CCCN)NC(=O)[C@@H](CCCN)NC(=O)[C@@H](Cc1c[nH]c2ccccc12)NC(=O)[C@@H](Cc1ccc(O)cc1)NC(=O)[C@@H](CO)NC(=O)CCCCCC(C)C)C(=O)N[C@@H](CC(N)=O)C(=O)NCC(=O)NCC(N)=O` ({Octanoyl(7-Me)}-[dS][dY][dW][dOrn][Orn]G[dOrn]WLINGG-NH2), which hemolysis at 1 h is on record?
A: < 0.1%

Q: For `CC[C@H](C)[C@H](NC(=O)[C@H](CC(N)=O)NC(=O)[C@H](Cc1c[nH]c2ccccc12)NC(=O)[C@@H](CCCN)NC(=O)CNC(=O)[C@H](CCCN)NC(=O)[C@@H](CCCN)NC(=O)[C@@H](Cc1c[nH]c2ccccc12)NC(=O)[C@@H](Cc1ccc(O)cc1)NC(=O)[C@@H](CO)NC(=O)CCCCCC(C)C)C(=O)N[C@@H](CC(N)=O)C(=O)NCC(=O)NCC(N)=O` ({Octanoyl(7-Me)}-[dS][dY][dW][dOrn][Orn]G[dOrn]WNINGG-NH2), which hemolysis at 1 h is on record?
A: < 0.1%

Q: For `CC[C@H](C)[C@H](NC(=O)[C@H](CO)NC(=O)[C@H](Cc1c[nH]c2ccccc12)NC(=O)[C@@H](CCCN)NC(=O)CNC(=O)[C@H](CCCN)NC(=O)[C@@H](CCCN)NC(=O)[C@@H](Cc1c[nH]c2ccccc12)NC(=O)[C@@H](Cc1ccc(O)cc1)NC(=O)[C@@H](CO)NC(=O)CCCCCC(C)C)C(=O)N[C@@H](CC(N)=O)C(=O)NCC(=O)NCC(N)=O` ({Octanoyl(7-Me)}-[dS][dY][dW][dOrn][Orn]G[dOrn]WSINGG-NH2), which hemolysis at 1 h is on record?
A: < 0.1%

Q: For `CC(C)CCCCCC(=O)N[C@H](CO)C(=O)N[C@H](Cc1ccc(O)cc1)C(=O)N[C@H](Cc1c[nH]c2ccccc12)C(=O)N[C@H](CCCN)C(=O)N[C@@H](CCCN)C(=O)NCC(=O)N[C@H](CCCN)C(=O)N[C@@H](Cc1c[nH]c2ccccc12)C(=O)N[C@H](C(N)=O)[C@@H](C)O` ({Octanoyl(7-Me)}-[dS][dY][dW][dOrn][Orn]G[dOrn]WT-NH2), which hemolysis at 1 h is on record?
A: < 0.1%

Q: With `CC[C@H](C)[C@H](NC(=O)[C@@H](NC(=O)[C@H](Cc1c[nH]c2ccccc12)NC(=O)[C@@H](CCCN)NC(=O)CNC(=O)[C@H](CCCN)NC(=O)[C@@H](CCCN)NC(=O)[C@@H](Cc1c[nH]c2ccccc12)NC(=O)[C@@H](Cc1ccc(O)cc1)NC(=O)[C@@H](CO)NC(=O)CCCCCC(C)C)[C@@H](C)O)C(=O)N[C@@H](CC(N)=O)C(=O)NCC(N)=O` ({Octanoyl(7-Me)}-[dS][dY][dW][dOrn][Orn]G[dOrn]WTING-NH2) as the compound, how does the hemolysis at 1 h read?
A: < 0.1%

Q: For `CC[C@H](C)[C@H](NC(=O)[C@@H](NC(=O)[C@H](Cc1c[nH]c2ccccc12)NC(=O)[C@@H](CCCN)NC(=O)CNC(=O)[C@H](CCCN)NC(=O)[C@@H](CCCN)NC(=O)[C@@H](Cc1c[nH]c2ccccc12)NC(=O)[C@@H](Cc1ccc(O)cc1)NC(=O)[C@@H](CO)NC(=O)CCCCCC(C)C)[C@@H](C)O)C(=O)N[C@@H](CC(N)=O)C(=O)NCC(=O)NCC(N)=O` ({Octanoyl(7-Me)}-[dS][dY][dW][dOrn][Orn]G[dOrn]WTINGG-NH2), which hemolysis at 1 h is on record?
A: < 0.1%

Q: For `CC[C@H](C)[C@H](NC(=O)[C@@H](NC(=O)[C@H](Cc1c[nH]c2ccccc12)NC(=O)[C@@H](CCCN)NC(=O)CNC(=O)[C@H](CCCN)NC(=O)[C@@H](CCCN)NC(=O)[C@@H](Cc1c[nH]c2ccccc12)NC(=O)[C@@H](Cc1ccc(O)cc1)NC(=O)[C@@H](CO)NC(=O)CCCCCC(C)C)[C@@H](C)O)C(=O)N[C@@H](CC(N)=O)C(=O)NCC(=O)NCC(=O)O` ({Octanoyl(7-Me)}-[dS][dY][dW][dOrn][Orn]G[dOrn]WTINGG-OH), which hemolysis at 1 h is on record?
A: < 0.1%

Q: With `C=CCOC(=O)NC[C@H](NC(=O)[C@H](Cc1c[nH]c2ccccc12)NC(=O)[C@@H](CCCN)NC(=O)CNC(=O)[C@H](CCCN)NC(=O)[C@@H](CCCN)NC(=O)[C@@H](Cc1c[nH]c2ccccc12)NC(=O)[C@@H](Cc1ccc(O)cc1)NC(=O)[C@@H](CO)NC(=O)CCCCCC(C)C)C(=O)N[C@H](C(=O)N[C@@H](CC(N)=O)C(=O)NCC(=O)NCC(N)=O)[C@@H](C)CC` ({Octanoyl(7-Me)}-[dS][dY][dW][dOrn][Orn]G[dOrn]W[Dap](Alloc)INGG-NH2) as the compound, how does the hemolysis at 1 h read?
A: < 0.1%
